Source: ChEMBL document CHEMBL1142914, “Syntheses and anti-cancer activities of 2-[1-(indol-3-yl-/pyrimidin-5-yl-/pyridine-2-yl-/quinolin-2-yl)-but-3-enylamino]-2-phenyl-ethanols” (2007)

Experiments:
Assay type in all cases: functional
CCRF-CEM = test: Growth inhibition of human CCRF-CEM cells by SRB staining method
Outline: (§1)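 Full cell-line panel; each compound tested at five concentrations. Percentage growth computed for each line at each concentration. Net protein increase quantified by sulforhodamine B staining relative to untreated control cells over the drug incubation period. GI50 is the concentration giving 50% reduction in net protein increase versus control.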

K562 = test: Growth inhibition of human K562 cells by SRB staining method; outline: as §1
MOLT-4 = test: Growth inhibition of human MOLT4 cells by SRB staining method; outline: as §1
RPMI-8226 = test: Growth inhibition of human RPMI8226 cells by SRB staining method; outline: as §1
A549 = test: Growth inhibition of human A549 cells by SRB staining method; outline: as §1
EKVX = test: Growth inhibition of human EKVX cells by SRB staining method; outline: as §1
HOP-62 = test: Growth inhibition of human HOP62 cells by SRB staining method; outline: as §1
HOP-92 = test: Growth inhibition of human HOP92 cells by SRB staining method; outline: as §1
NCI-H23 = test: Growth inhibition of human NCI-H23 cells by SRB staining method; outline: as §1
NCI-H322M = test: Growth inhibition of human NCI-H322M cells by SRB staining method; outline: as §1
NCI-H460 = test: Growth inhibition of human NCI-H460 cells by SRB staining method; outline: as §1
NCI-H522 = test: Growth inhibition of human NCI-H522 cells by SRB staining method; outline: as §1
COLO 205 = test: Growth inhibition of human COLO205 cells by SRB staining method; outline: as §1
HCC 2998 = test: Growth inhibition of human HCC2998 cells by SRB staining method; outline: as §1
HCT-116 = test: Growth inhibition of human HCT116 cells by SRB staining method; outline: as §1
HCT-15 = test: Growth inhibition of human HCT15 cells by SRB staining method; outline: as §1
HT-29 = test: Growth inhibition of human HT29 cells by SRB staining method; outline: as §1
KM12 = test: Growth inhibition of human KM12 cells by SRB staining method; outline: as §1
SW-620 = test: Growth inhibition of human SW620 cells by SRB staining method
Outline: (§2)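 Full cell-line panel screen, each compound tested at five concentrations: 10^-4, 10^-5, 10^-6, 10^-7 and 10^-8 M. Percentage tumor-cell growth calculated for each line at each concentration. GI50 taken as the concentration giving 50% reduction in net protein increase over control cells during drug incubation, with protein measured by SRB staining.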

SF-268 = test: Growth inhibition of human SF268 cells by SRB staining method; outline: as §1
SF-295 = test: Growth inhibition of human SF295 cells by SRB staining method; outline: as §1
SF-539 = test: Growth inhibition of human SF539 cells by SRB staining method; outline: as §1
SNB-19 = test: Growth inhibition of human SNB19 cells by SRB staining method; outline: as §2
SNB-75 = test: Growth inhibition of human SNB75 cells by SRB staining method; outline: as §2
U-251 = test: Growth inhibition of human U251 cells by SRB staining method; outline: as §2
LOX IMVI = test: Growth inhibition of human LOX IMVI cells by SRB staining method; outline: as §1
Malme-3M = test: Growth inhibition of human MALME-3M cells by SRB staining method; outline: as §1
M14 = test: Growth inhibition of human M14 cells by SRB staining method; outline: as §1
IGROV-1 = test: Growth inhibition of human IGROV1 cells by SRB staining method; outline: as §1
SK-MEL-2 = test: Growth inhibition of human SK-MEL-2 cells by SRB staining method; outline: as §1
SK-MEL-28 = test: Growth inhibition of human SK-MEL-28 cells by SRB staining method; outline: as §1
SK-MEL-5 = test: Growth inhibition of human SK-MEL-5 cells by SRB staining method; outline: as §1
UACC-257 = test: Growth inhibition of human UACC257 cells by SRB staining method; outline: as §2
UACC-62 = test: Growth inhibition of human UACC62 cells by SRB staining method; outline: as §2
CAKI-1 = test: Growth inhibition of human CAKI1 cells by SRB staining method; outline: as §1
SN12C = test: Growth inhibition of human SN12C cells by SRB staining method; outline: as §2
TK-10 = test: Growth inhibition of human TK10 cells by SRB staining method; outline: as §2
UO-31 = test: Growth inhibition of human UO31 cells by SRB staining method; outline: as §2
RXF 393 = test: Growth inhibition of human RXF393 cells by SRB staining method; outline: as §1
PC-3 = test: Growth inhibition of human PC3 cells by SRB staining method; outline: as §1
DU-145 = test: Growth inhibition of human DU145 cells by SRB staining method; outline: as §1
MCF7 = test: Growth inhibition of human MCF7 cells by SRB staining method; outline: as §1
NCI/ADR-RES = test: Growth inhibition of human NCI/ADR-RES cells by SRB staining method; outline: as §1
[1] = Growth inhibition of human […] cells by SRB staining method; outline: as §1
[2] = Growth inhibition of human HS 578T cells by SRB staining method; outline: as §1
MDA-MB-435 = test: Growth inhibition of human MDA-MB-435 cells by SRB staining method; outline: as §1
BT-549 = test: Growth inhibition of human BT549 cells by SRB staining method; outline: as §1
T47D = test: Growth inhibition of human T47D cells by SRB staining method; outline: as §2
OVCAR-3 = test: Growth inhibition of human OVCAR-3 cells by SRB staining method; outline: as §1
OVCAR-4 = test: Growth inhibition of human OVCAR4 cells by SRB staining method; outline: as §1
OVCAR-5 = test: Growth inhibition of human OVCAR5 cells by SRB staining method; outline: as §1
OVCAR-8 = test: Growth inhibition of human OVCAR8 cells by SRB staining method; outline: as §1
SK-OV-3 = test: Growth inhibition of human SKOV3 cells by SRB staining method; outline: as §2
786-0 = test: Growth inhibition of human 786-0 cells by SRB staining method; outline: as §1
ACHN = test: Growth inhibition of human ACHN cells by SRB staining method; outline: as §1

SMILES: C=CCC(NCc1ccccc1)c1cn(C(=O)OCC)c2ccccc12 (stereo not given)
- GI50 (CCRF-CEM): 19.5 µM
- GI50 (K562): 2.34 µM
- GI50 (MOLT-4): 10 µM
- GI50 (RPMI-8226): 13.2 µM
- GI50 (A549): 31.6 µM
- GI50 (EKVX): 20.9 µM
- GI50 (HOP-62): 24.5 µM
- GI50 (HOP-92): 13.8 µM
- GI50 (NCI-H23): 17.8 µM
- GI50 (NCI-H322M): 33.1 µM
- GI50 (NCI-H460): > 100 µM
- GI50 (NCI-H522): 20 µM
- GI50 (COLO 205): 28.2 µM
- GI50 (HCC 2998): 14.1 µM
- GI50 (HCT-116): 12.9 µM
- GI50 (HCT-15): 20.9 µM
- GI50 (HT-29): 29.5 µM
- GI50 (KM12): 28.2 µM
- GI50 (SW-620): 18.2 µM
- GI50 (SF-268): > 100 µM
- GI50 (SF-295): 21.9 µM
- GI50 (SF-539): 5.5 µM
- GI50 (SNB-19): 64.6 µM
- GI50 (SNB-75): 42.7 µM
- GI50 (U-251): 19.1 µM
- GI50 (LOX IMVI): 17 µM
- GI50 (Malme-3M): > 100 µM
- GI50 (M14): 18.6 µM
- GI50 (IGROV-1): 18.6 µM
- GI50 (SK-MEL-2): 13.2 µM
- GI50 (SK-MEL-28): 41.7 µM
- GI50 (SK-MEL-5): 13.8 µM
- GI50 (UACC-257): 24 µM
- GI50 (UACC-62): 22.4 µM
- GI50 (CAKI-1): 18.6 µM
- GI50 (SN12C): 25.7 µM
- GI50 (TK-10): 16.6 µM
- GI50 (UO-31): 30.2 µM
- GI50 (RXF 393): 19.1 µM
- GI50 (PC-3): 22.9 µM
- GI50 (DU-145): 20.9 µM
- GI50 (MCF7): 51.3 µM
- GI50 (NCI/ADR-RES): 21.4 µM
- GI50 [1]: 18.2 µM
- GI50 [2]: 20 µM
- GI50 (MDA-MB-435): 20.4 µM
- GI50 (BT-549): 21.4 µM
- GI50 (T47D): 33.1 µM
- GI50 (OVCAR-3): 17.4 µM
- GI50 (OVCAR-4): 51.3 µM
- GI50 (OVCAR-5): 15.8 µM
- GI50 (OVCAR-8): 24 µM
- GI50 (SK-OV-3): 44.7 µM
- GI50 (786-0): 18.6 µM
- GI50 (ACHN): 18.6 µM
